Assay [1] concerns MT4. Kind of assay: Selectivity Index measured as the ratio of CC50 to that of EC50 values.
The subject of assay [2] is Human immunodeficiency virus. Kind of assay: Effective concentration required to achieve 50% protection of MT-4 cells against the cytopathic effect of HIV-1 (HTLV-IIIB). Type of assay: functional, organism-based. The note with it: Human immunodeficiency virus 1, MT4. Summed up:
(§1)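 MT-4 cells at 2.5×10^5 cells/mL infected with 1000 CCID50 of the named HIV strain, then plated at once over a range of compound concentrations. Incubation at 37 °C for 4 days or 5 days. Viable cells read by MTT. EC50 is the concentration giving 50% protection from virus-induced cytopathic effect.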

The subject of assay [3] is MT4. Kind of assay: Cytotoxic concentration required to reduce the viability of mock-infected MT-4 cells by 50%. Type of assay: functional. The note with it: Homo sapiens. The method in brief: (§2)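 Mock-infected MT-4 cells at 2.5×10^5 cells/mL plated with various concentrations of compound, run in parallel with the antiviral assay. Viable cells counted by MTT after 4 days or 5 days at 37 °C. CC50 is the concentration that lowers viability by 50%.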

Assay [4] has as its system Human immunodeficiency virus. Description: Effective concentration required to achieve 50% protection of MT-4 cells against the cytopathic effect of HIV-1 (HTLV-IIIB strain) and determined on 4th day after virus infection. It is filed as functional, organism-based. The note with it: Human immunodeficiency virus 1, MT4. The method in brief: as §1
Assay [5] deals with Human immunodeficiency virus. Kind of assay: Effective concentration required to achieve 50% protection of MT-4 cells against the cytopathic effect of HIV-2 ((LAV-2EHO strain) and determined on 4th day after virus infection. Type of assay: functional, organism-based. The note with it: Human immunodeficiency virus 1, MT4. The method in brief:
as §1

Assay [6] concerns Human immunodeficiency virus. Description: Cytotoxic concentration required to reduce the viability of mock-infected MT-4 cells (HIV-1 HTLV-IIIB strain) by 50% was determined on 4th day after virus infection. Type of assay: functional. The note with it: Human immunodeficiency virus 1, MT4. The method in brief:
as §2

Assay [7] relates to Human immunodeficiency virus. Kind of assay: Effective concentration required to achieve 50% protection of MT-4 cells against the cytopathic effect of HIV-1 (HTLV-IIIRF strain) and determined on 4th day after virus infection. Type of assay: functional, organism-based. The note with it: Human immunodeficiency virus 1, MT4. Summed up:
as §1

For assay [8], the system named is Human immunodeficiency virus. Kind of assay: Effective concentration required to achieve 50% protection of MT-4 cells against the cytopathic effect of HIV-2 (LAV-2ROD strain) and determined on 4th day after virus infection. It is filed as functional, organism-based. The note with it: Human immunodeficiency virus 1, MT4. The method in brief:
as §1

`Cc1c(Br)n(COCCO)c(=O)[nH]c1=O`: the Selectivity index in the assay with MT4 [1] is less than 1. Also, the 50% effective concentration (EC50) in assay [2] was greater than 180 µM. The molecule also gave a CC50 with MT4 [3] of 180 µM.
The corresponding values for `COc1c(C)c(=O)[nH]c(=O)n1COCCO` are less than 1, greater than 484 µM and 484 µM.
As for `C=Cc1c(C)c(=O)[nH]c(=O)n1COCCO`, the concentration giving a half-maximal response (EC50) in assay [2] is greater than 250 µM. The 50% cytotoxic concentration (CC50) with MT4 [3] was greater than 250 µM.
For `CC(C)C(=O)c1c(Sc2ccccc2)n(COCCO)c(=O)[nH]c1=O`, the Selectivity index with MT4 [1] was less than 1. Besides, in assay [2], the EC50 was greater than 12 µM. Moreover, the cytotoxic concentration (CC50) with MT4 [3] amounted to 12 µM.
In assay [2], `CC#Cc1c(C)c(=O)[nH]c(=O)n1COCCO` displayed an EC50 greater than 250 µM. The same molecule gave a CC50 in the assay on MT4 [3] greater than 250 µM.
Regarding `Cc1c(Sc2ccccc2)n(COCCO)c(=O)[nH]c1=O` [HEPT], the concentration for a half-maximal effect (EC50) is 6.5 µM in assay [4]; greater than 250 µM in assay [5]; 7 µM in assay [2]; 8.1 µM in assay [7]; greater than 250 µM in assay [8]. For the same molecule, the CC50 in assay [6] was greater than 500 µM; with MT4 [3] it was 740 µM.
For the molecule `Cc1c(C(=O)c2ccccc2)n(COCCO)c(=O)[nH]c1=O`, the Selectivity index with MT4 [1] is reported as less than 1. The molecule further displayed a concentration giving a half-maximal response (EC50) in assay [2] greater than 366 µM. The molecule also showed a half-maximal cytotoxic concentration (CC50) in the assay on MT4 [3] of 366 µM.
On to `C#Cc1c(Sc2ccccc2)n(COCCO)c(=O)[nH]c1=O`, for which the Selectivity index in the assay with MT4 [1] is given as less than 1. In assay [2], this molecule displayed an EC50 greater than 18 µM. This molecule also registered a cytotoxic concentration (CC50) with MT4 [3] of 18 µM.
As to `Cc1c(C(O)c2ccccc2)n(COCCO)c(=O)[nH]c1=O` (centres undefined), the Selectivity index in the assay with MT4 [1] is reported as less than 1. In assay [2], the concentration for a half-maximal effect (EC50) was greater than 400 µM. Also, the half-maximal cytotoxic concentration (CC50) in the assay on MT4 [3] was 400 µM.
Consider `O=c1[nH]c(=O)n(COCCO)c(Sc2ccccc2)c1Sc1ccccc1`, for which the Selectivity index in the assay with MT4 [1] is less than 1. The same molecule registered an EC50 in assay [2] greater than 21 µM. This molecule registered a CC50 with MT4 [3] of 21 µM.
The corresponding values for `O=c1[nH]c(=O)n(COCCO)c(Sc2ccccc2)c1C#Cc1ccccc1` are less than 1, greater than 3.4 µM and 3.4 µM.
The corresponding values for `O=c1[nH]c(=O)n(COCCO)c(Sc2ccccc2)c1Cc1ccccc1` are less than 1, greater than 23 µM and 23 µM.
`Cc1c(SC2CCCCC2)n(COCCO)c(=O)[nH]c1=O`: the EC50 in assay [4] was 7.7 µM; in assay [5], greater than 250 µM; in assay [2] it was 8.2 µM; in assay [7], 7.9 µM; in assay [8] it was greater than 250 µM. Besides, in the assay on MT4 [1], the Selectivity index stood at 81. In addition, the CC50 in assay [6] was 440 µM; in the assay on MT4 [3], 664 µM.
As for `O=C(c1ccccc1)c1c(Sc2ccccc2)n(COCCO)c(=O)[nH]c1=O`, the Selectivity index in the assay on MT4 [1] is reported as less than 1. The molecule also displayed an EC50 in assay [2] greater than 13 µM. In addition, the midpoint of cytotoxicity in the assay with MT4 [3], the CC50, lay at 13 µM.
In the same order, the values of `Nc1ccn([C@H]2CC[C@@H](CO)O2)c(=O)n1` [ZALCITABINE] are 133, 0.3 µM and 40 µM.
In the same order, the values of `Cc1cn([C@H]2C[C@H](N=[N+]=[N-])[C@@H](CO)O2)c(=O)[nH]c1=O` [ZIDOVUDINE] are 1250, 0.016 µM and 20 µM.
In assay [2], `Cc1c(Cl)n(COCCO)c(=O)[nH]c1=O` had an EC50 greater than 250 µM. Also, the cytotoxic concentration (CC50) with MT4 [3] was greater than 250 µM.
Consider `Cc1c(Nc2ccccc2)n(COCCO)c(=O)[nH]c1=O`, for which the Selectivity index in the assay on MT4 [1] is reported as less than 1. This molecule also gave a half-maximal effective concentration (EC50) in assay [2] greater than 327 µM. Also, in the assay on MT4 [3], the CC50 is 327 µM.
For `Cc1c(/C=C/c2ccccc2)n(COCCO)c(=O)[nH]c1=O`, in assay [2], the EC50 was greater than 250 µM. This molecule came in with a CC50 in the assay on MT4 [3] greater than 250 µM.
As for `CCSc1c(C)c(=O)[nH]c(=O)n1COCCO`, the concentration giving a half-maximal response (EC50) in assay [2] was greater than 250 µM. Besides, in the assay with MT4 [3], the CC50 was greater than 250 µM.
Consider `CSc1c(C)c(=O)[nH]c(=O)n1COCCO`, for which, in assay [2], the half-maximal effective concentration (EC50) is greater than 250 µM. This molecule registered a CC50 in the assay on MT4 [3] greater than 250 µM.
In the case of `Cc1c(OC2CCCCC2)n(COCCO)c(=O)[nH]c1=O`, in the assay with MT4 [1], the Selectivity index was less than 1. The half-maximal effective concentration (EC50) in assay [2] is greater than 400 µM. Further, the CC50 with MT4 [3] worked out at 400 µM.
For `Cc1c(Oc2ccccc2)n(COCCO)c(=O)[nH]c1=O`, the Selectivity index in the assay on MT4 [1] is reported as 4.1. This molecule also gave an EC50 in assay [2] of 85 µM. Further, the cytotoxic concentration (CC50) in the assay on MT4 [3] worked out at 345 µM.
Turning to `O=c1[nH]c(=O)n(COCCO)c(Sc2ccccc2)c1/C=C/c1ccccc1`, the Selectivity index in the assay with MT4 [1] came to 16. In assay [2], this molecule yielded an EC50 of 6 µM. In addition, the cytotoxic concentration (CC50) in the assay with MT4 [3] turned out to be 95 µM.
The corresponding values for `O=c1[nH]c(=O)n(COCCO)c(Sc2ccccc2)c1I` are 5.6, 3.6 µM and 20 µM.
The molecule `CCCCSc1c(C)c(=O)[nH]c(=O)n1COCCO` returned a concentration giving a half-maximal response (EC50) in assay [2] of 130 µM. In the assay on MT4 [3], this molecule registered a cytotoxic concentration (CC50) greater than 250 µM.
`Cc1c(NC2CCCCC2)n(COCCO)c(=O)[nH]c1=O`: the Selectivity index in the assay with MT4 [1] is on record as less than 1. This molecule also registered an EC50 in assay [2] greater than 377 µM. Further, in the assay with MT4 [3], the CC50 was determined as 337 µM.
Regarding `Cc1c(Cc2ccccc2)n(COCCO)c(=O)[nH]c1=O`, the Selectivity index with MT4 [1] was 15. Besides, in assay [2], the EC50 is 23 µM. In addition, in the assay with MT4 [3], half-maximal cytotoxicity (CC50) was put at 352 µM.
In the same order, the values of `Cc1c(C#Cc2ccccc2)n(COCCO)c(=O)[nH]c1=O` are less than 1, greater than 14 µM and 14 µM.
`C/C=C/c1c(C)c(=O)[nH]c(=O)n1COCCO` came in with a half-maximal effective concentration (EC50) in assay [2] greater than 250 µM. The molecule further returned a CC50 with MT4 [3] greater than 250 µM.
As for `C#Cc1c(C)c(=O)[nH]c(=O)n1COCCO`, in the assay on MT4 [1], the Selectivity index is less than 1. The same molecule gave an EC50 in assay [2] greater than 5.5 µM. Also, the CC50 in the assay on MT4 [3] stood at 5.5 µM.
The corresponding values for `C=Cc1c(Sc2ccccc2)n(COCCO)c(=O)[nH]c1=O` are 69, 1.1 µM and 76 µM.
In the same order, the values of `Cc1c(SC(C)(C)C)n(COCCO)c(=O)[nH]c1=O` are less than 1, greater than 366 µM and 366 µM.
For `CC#Cc1c(Sc2ccccc2)n(COCCO)c(=O)[nH]c1=O`, in the assay on MT4 [1], the Selectivity index is less than 1. Besides, in assay [2], the concentration for a half-maximal effect (EC50) is greater than 19 µM. The same molecule displayed a half-maximal cytotoxic concentration (CC50) in the assay with MT4 [3] of 19 µM.
The corresponding values for `O=c1[nH]c(=O)n(COCCO)c(Sc2ccccc2)c1C=C(c1ccccc1)c1ccccc1` are 25, 0.84 µM and 21 µM.
In the same order, the values of `Nc1ncnc2c1ncn2[C@H]1CC[C@@H](CO)O1` are 141, 6.3 µM and 890 µM.

These data come from ChEMBL document CHEMBL1125739, “A new class of HIV-1-specific 6-substituted acyclouridine derivatives: synthesis and anti-HIV-1 activity of 5- or 6-substituted analogues of 1-[(2-hydroxyethoxy)methyl]-6-(phenylthio)thymine (HEPT)” (J Med Chem, 1991).
